{"source": "paper PMC9380907", "about": "(Analytica Chimica Acta, 2022)", "type_in_all_cases": "binding", "key": {"TGF": {"system": "TGF", "assay": "ITC of probe 2 with TGF", "settings": "25 °C", "outline": "(§1)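 MicroCal ITC200 titrations at 25 °C: 38 consecutive injections at intervals of at least 120 s. All solutions were degassed beforehand. Heats of dilution, measured by titrating beyond saturation, were subtracted from each data set.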"}, "[1]": {"assay": "ITC of probe 2 with the label", "settings": "25 °C, 10 mM PBS pH 7.4, 0.5 mM probe 2 into 0.05 mM label", "outline": "as §1"}, "Cu": {"assay": "Cu", "settings": "SWV, n = 3", "outline": "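Au slides were cleaned by sonication in 20 wt% ethanolamine at about 50 °C, then dipped briefly in piranha. Probe 1 (2.5 μM) with 5 mM TCEP in 10 mM PBS pH 7.4 was assembled at 4 °C for 16 h, then backfilled with 1 mM 9-mercaptononanol for 3 h at RT. Cu was loaded with 10 μM CuCl2 for 30 min at RT. Cathepsin B was in 25 mM MES pH 5.0 and incubated at 37 °C. SWV was run in N2-purged 10 mM PBS pH 7.4 (SCE, Pt counter), with at least three independent repeats.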"}, "ITC with heparin": {"assay": "ITC with heparin", "settings": "25 °C, 10 mM PBS pH 7.4", "outline": "as §1"}}}
{"substance": "(MUA)K–FSHF-(ARKKAAKA)3VLVLVLVL [probe 2]", "values": [{"measurement": "Binding to target TGF", "setting": "TGF; 10 mM PBS pH 7.4, 0.5 mM probe 2 into 0.05 mM TGF", "result": "bind strongly"}, {"measurement": "Binding with target TGF relative to label", "setting": "TGF; 10 mM PBS pH 7.4, comparison with label", "result": "stronger"}, {"measurement": "Binding to label", "setting": "[1]", "result": "bind strongly"}]}
{"substance": "11-Mercaptoundecanoic acid (MUA)K-DAHKI-(ARKKAAKA)3VLVLVLVL [probe 1]", "values": [{"measurement": "Binding with Cu II ion", "setting": "Cu; surface immobilized probe 1, after cleavage by target enzyme (33 nM)", "result": "completely abolish the binding"}, {"measurement": "Binding with Cu II ion", "setting": "Cu; surface immobilized probe 1, before enzyme cleavage", "result": "relatively strong binding"}]}
{"substance": "TGF beta 1: transforming growth factor-beta 1, from R&D system", "values": [{"measurement": "Interaction with heparin", "setting": "ITC with heparin", "result": "weak interactions with heparin"}]}
